# Measurements taken from paper PMC9278990 (Nature structural & molecular biology, 2021).
# “Also recorded” adds a separate entry of the source. No end group written: not given here.
# Columns and labels:
# FLCN–LDHA complex = assay: FLCN-LDHA complex disruption in HEK293; type: cell-based, human; settings: HEK293, exogenous addition, 6 h; n=3
# Outline: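 HEK293 cells were given exogenous lactate or pyruvate for 6 h. Lysates underwent anti-FLCN IP (antibody 1 h, then protein G agarose 2 h, 4 °C), four washes in lysis buffer, Laemmli elution and immunoblotting alongside whole-cell extracts. Three independent experiments.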
# LDHA [1] = assay: Fluorescence polarization anisotropy binding to LDHA; design: species or system human; settings: rhodamine B-labeled peptide, pH 7.2, 30 min on ice, n = 3
# pTyr10-LDHA = assay: LDHA activity; type: cell-based, human; settings: rhodamine B-labeled peptides, pTyr10-LDHA normalized to NT; n=3
# Outline: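 HEK293 cells were treated with 1 μM rhodamine B-labeled peptides for 2 h. Whole-cell lysates were immunoblotted for pTyr10-LDHA, and band density was expressed as fold change versus untreated cells. n = 3.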
# LDHA [2] = assay: LDHA kinetics and inhibition assay; type: biochemical, human; settings: n = 3; for potency as compared to LDHA inhibitor FX11: 2 nM FLCN or 100 nM FLCN-10 versus 60 μM FX11, pH 7.0, 2 mM pyruvate; for mode of LDHA inhibition: 50 mM Tris-HCl pH 7.0, 2 mM pyruvate, varied NADH, 2 nM FLCN or 100 nM FLCN-10
# Outline: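 Reactions contained 50 mM Tris-HCl pH 7.0, 2 mM pyruvate and varied NADH, with test protein (2 nM), test peptide (100 nM) or reference inhibitor FX11 (60 μM). Triplicates, ≥2 independent assays. IC50 came from curve fitting; Ki came from Lineweaver–Burk analysis and IC50-to-Ki conversion.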
# dimeric LDHA = assay: LDHA activity, predominantly dimeric LDHA; type: biochemical, human; settings: LDHA 10 ng/μl (predominantly dimeric), increasing amounts of FLCN protein or FLCN-10; n=3
# LDHB = assay: Co-immunoprecipitation of FLCN with LDHB; type: binding, human; settings: HEK293 cells, LDHB-FLAG IP; HAP1 cells
# Outline: (§1)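 Lysates came from transfected HEK293 cells (24 h post-transfection) or, for endogenous FLCN IP, from LDHA or LDHB knockout HAP1 cells. Capture used anti-FLAG or anti-HA agarose (2 h, 4 °C) or anti-LDHA/anti-FLCN antibody (1 h) followed by protein G agarose (2 h, 4 °C). Beads were washed four times in NP40 lysis buffer, eluted in Laemmli buffer and immunoblotted.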
# LDHA [3] = assay: Native PAGE of LDHA oligomers; design: species or system human
# Outline: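 HEK293 cells were transiently transfected with pcDNA3 constructs (TransIT-2020) for 24 h and lysed. Lysates were mixed with non-denaturing loading buffer (250 mM Tris-HCl pH 6.8, 30% glycerol, 0.05% bromophenol blue; 5× stock) for 5 min at room temperature. Samples were resolved on Tris-HCl gels in native running buffer (25 mM Tris, 192 mM glycine).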
# LDHA [4] = assay: Co-immunoprecipitation of FLCN with LDHA; type: binding, human; settings: expressed in HEK293 cells, FLAG IP, immunoblot
# Outline: as §1
# UOK257 cells = assay: Extracellular acidification rate; type: cell-based, human; settings: n = 8
# Outline: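 UOK257 cells were transfected at 50% confluency in 100-mm dishes (24 h), or left untransfected for peptide treatment. Cells were seeded at 1 × 10^5 per well 24 h before assay and treated immediately before measurement (peptide, 2 h). ECAR was read by Seahorse XF glycolytic stress test. Transfection n = 8, peptide n = 4 independent samples.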
# LDH = settings: UOK257 lysates, 2 μg plasmid; n = 3
# LDHA [5] = assay: Cibacron Blue-agarose pulldown of LDHA; type: binding, human; settings: HEK293 cells overexpressing FLCN; Cibacron blue agarose 1 h at 4 °C; n=3
# Outline: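 Lysates of HEK293 cells expressing empty vector or FLCN-FLAG were incubated with Cibacron Blue agarose for 1 h at 4 °C. LDHA was immunoblotted and the pulldown:input ratio was normalized to vector.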
# [6] = system: LDHA/LDHB chimeric constructs; assay: Co-IP of FLCN with LDHA/LDHB chimeric constructs; type: binding, human; settings: HEK293, co-IP
# ccRCC cells = assay: Apoptosis in ccRCC cells on FLCN overexpression; type: cell-based, human; settings: 786-O, Caki-1 and Caki-2, FLAG-tagged FLCN, immunoblot
# [7] = overexpression of FLCN in HEK293, native PAGE
compound,measurement,setting,value
CC(O)C(=O)O (centres unmarked) [lactate],effect on FLCN–LDHA complex,FLCN–LDHA complex,much milder effect on dissociation of LDHA from FLCN
CC(=O)C(=O)O [pyruvate],effect on FLCN–LDHA complex,FLCN–LDHA complex,disruption of the FLCN–LDHA complex
FLCN-1: peptide derived from aa 220–230 of FLCN (QRMNTAFTPFL; also: rhodamine B label (position not given here)),binding to LDHA (in words),LDHA [1],bound tightly to LDHA
same,LDHA activity in HEK293 cells,pTyr10-LDHA,effectively reduced LDHA activity
FLCN-10: decapeptide derived from the FLCN loop region; aa 219–228 (AQRMNTAFTP; also: rhodamine B label (position not given here)),potency as compared to LDHA inhibitor FX11,LDHA [2],greatly improved potency
same,mode of LDHA inhibition,LDHA [2],uncompetitively inhibits LDHA
same,inhibition of dimeric LDHA,dimeric LDHA,effectively inhibit dimeric
same,binding to LDHA (in words),LDHA [1],greatly enhanced binding
folliculin [FLCN],binding to LDHB (co-IP),LDHB,no interaction with LDHB was detected
same,preference for LDHA oligomeric state,LDHA [3]; dimer compared to tetramer,prefers binding to the less active LDHA dimer
same,effect on large oligomeric complexes of LDHA,LDHA [3]; [7],decrease in large oligomeric complexes of LDHA
same,formation of dimeric LDHA species (70 kDa),LDHA [3]; [7],induces formation of a dimeric LDHA species
same,potency as compared to LDHA inhibitor FX11,LDHA [2],greatly improved potency
same,mode of LDHA inhibition,LDHA [2],uncompetitively inhibits LDHA; also recorded: uncompetitive inhibitor of LDHA
same,binding to LDHA (co-IP),LDHA [4],specifically bound to LDHA
same,"ECAR, transfection of 2 μg plasmid","UOK257 cells; UOK257, 2 μg transfection",little effect
same,"ECAR, transfection of 8 μg plasmid","UOK257 cells; UOK257, 8 μg transfection",reduced ECAR to a similar level as the FLCN-replaced control cell line
same,inhibition of dimeric LDHA,dimeric LDHA,effectively inhibit dimeric
same,LDH activity after transfection of 2 μg,LDH,~ 77%
same,LDHA binding to Cib-agarose,LDHA [5],greatly diminished
same,binding to LDHA with both domains (NC) replaced by LDHB,[6]; NC chimeric construct,completely abrogated FLCN interaction
same,binding to LDHA with LDHB N domain or C domain individually,[6]; chimeric constructs (first 22 / last 38 amino acids swapped),preserved binding
same,apoptosis in ccRCC on overexpression,ccRCC cells,induced apoptosis in ccRCC cells
